Assay results pooled from the literature.
Read-out: cell growth or viability

O=C1Nc2ccc(Br)cc2/C1=N/NC(=O)c1cc2ccccc2[nH]1  inhibition (ZR75; 30 µM): 58.9%
O=C(Nc1ccc(OC(F)(F)F)cc1)Nc1cccc(C(=O)Nc2ccc3[nH]ncc3c2)c1  IC50 (KM12; ATP luminescence; 72 h): 43.3 µM
Cc1ccc(C(CS(=O)(=O)c2ccccc2)=NNc2nc(-c3ccc(OCCCCOc4ccc(-c5csc(NN=C(CS(=O)(=O)c6ccccc6)c6ccc(C)cc6)n5)cc4)cc3)cs2)cc1  viability (WM 266-4; MTT; 0.4 µM; 48 h): 77%
Cn1cc(-c2cc(N3CCCCS3(=O)=O)ccc2Oc2ccc(F)cc2F)c2c(F)c[nH]c2c1=O  GI50 (MOLM-14; CCK-8; 72 h): 0.0081 µM
O=C(Nc1ccc(F)cc1)Nc1cccc(C(=O)Nc2ccc3[nH]ncc3c2)c1  IC50 (KM12; ATP luminescence; 72 h): 40.3 µM
CN1C(=O)/C(=N\NC(=O)c2cc3ccccc3[nH]2)c2cc(Br)ccc21  inhibition (ZR75; 30 µM): 90.2%
Cc1ccc(C(CS(=O)(=O)c2ccccc2)=NNc2nc(C)c(N=Nc3cccc(C)c3)s2)cc1  viability (WM 266-4; MTT; 100 µM; 48 h): 32.8%
Cn1c(=O)c(NN=C2C(=O)Nc3ccccc32)nc2ccccc21  inhibition (ZR75; 30 µM): 52.1%
CNC(=O)c1cc(Oc2ccc(NC(=O)Nc3ccc(Cl)c(C(F)(F)F)c3)cc2)ccn1  viability (WM 266-4; MTT; 100 µM; 48 h): 33.9%
COc1ccc2c(c1)C(=NNc1nc(-c3ccc(OC)c(OC)c3)nc3ccccc13)C(=O)N2  inhibition (ZR75; 30 µM): 23.1%
O=C1Nc2ccc(F)cc2/C1=N/NC(=O)c1cc2ccccc2[nH]1  inhibition (ZR75; 30 µM): 40%
CCN(CC)CCNC(=O)c1c(C)[nH]c(/C=C2\C(=O)Nc3ccc(F)cc32)c1C  inhibition (ZR75; 30 µM): 90.7%
COc1cc2ncnc(NN=C3C(=O)Nc4ccccc43)c2cc1OC  inhibition (ZR75; 30 µM): 50.4%
CC(C)(C)c1nc(-c2cccc(NS(=O)(=O)c3c(F)cccc3F)c2F)c(-c2ccnc(N)n2)s1  viability (WM 266-4; MTT; 25 µM; 48 h): 47.7%
O=C(Nc1ccc(C(F)(F)F)cc1)Nc1cccc(C(=O)Nc2ccc3[nH]ncc3c2)c1  IC50 (KM12; ATP luminescence; 72 h): 33.5 µM
CN1C(=O)/C(=N\NC(=O)c2cc3ccccc3[nH]2)c2cc(F)ccc21  inhibition (ZR75; 30 µM): 78.8%
Cn1c(=O)c(NN=C2C(=O)Nc3ccc(Cl)cc32)nc2ccccc21  inhibition (ZR75; 30 µM): 29.8%
NC(=S)NN=C(CS(=O)(=O)c1ccccc1)c1ccc(F)cc1  viability (WM 266-4; MTT; 100 µM; 48 h): 24.4%
S=C([S][Au-][P+](CCCCCC[P+]([Au-][S]C(=S)n1cccn1)(c1ccccc1)c1ccccc1)(c1ccccc1)c1ccccc1)n1cccn1  GI50 (KM12): 0.434 µM
COc1cccc(Oc2ccccc2NC(=O)CNC(=O)c2cccc3ccccc23)c1  GI50 (KM12; SRB; 48 h): 0.191 µM
CN1C(=O)/C(=N\NC(=O)c2cc3ccccc3[nH]2)c2ccccc21  inhibition (ZR75; 30 µM): 73.1%
COc1ccc2c(c1)C(=NNc1nc3ccccc3n(C)c1=O)C(=O)N2  inhibition (ZR75; 30 µM): 76%
Cc1ccc(C(CS(=O)(=O)c2ccccc2)=NN=C2N=C(c3ccc(Br)cc3)CS2)cc1  viability (WM 266-4; MTT; 25 µM; 48 h): 42.1%
COc1cc2ncnc(NN=C3C(=O)Nc4ccc(C)cc43)c2cc1OC  inhibition (ZR75; 30 µM): 40.4%
O=C1Nc2ccc(Cl)cc2/C1=N/NC(=O)c1cc2ccccc2[nH]1  inhibition (ZR75; 30 µM): 53.9%
COc1ccc2c(c1)C(=NNc1nnc(Cc3ccccc3)c3ccccc13)C(=O)N2  inhibition (ZR75; 30 µM): 30.9%
Cc1ccc(C(CS(=O)(=O)c2ccccc2)=NNC2=NC(=O)C(=NNc3ccccc3)S2)cc1  viability (WM 266-4; MTT; 6.3 µM; 48 h): 48.2%
COc1ccc(-c2nc(NN=C3C(=O)Nc4ccc(Br)cc43)c3ccccc3n2)cc1OC  inhibition (ZR75; 10 µM): 78.8%
CC#CC(=O)N1CC[C@@H](n2cc(-c3ccc(Oc4c(F)cccc4F)cc3)c3c(N)n[nH]c(=O)c32)C1  GI50 (JeKo-1; ATP luminescence; 72 h): 4.88 µM
